Screening results from PubChem BioAssay.
RBBP9 inh: inhibitors of human serine hydrolase RBBP9; recombinant RBBP9, FP-Rh probe fluorescence polarization; 0.2% of 220,000 active; inhibition, % at 7.94 µM; AID 1515;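 active = inhibition above the campaign mean of all tested compounds plus 3 SD, cut at about 14% in these data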
Target sequence (O75884 whole entry, looked up): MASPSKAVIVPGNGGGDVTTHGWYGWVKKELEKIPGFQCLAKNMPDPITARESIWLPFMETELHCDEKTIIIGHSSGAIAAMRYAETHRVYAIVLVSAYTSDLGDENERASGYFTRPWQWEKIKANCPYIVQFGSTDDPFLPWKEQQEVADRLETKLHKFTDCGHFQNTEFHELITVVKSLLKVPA
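Test system: recombinant human RBBP9; Timing: 30 min then 45 min, 25 °C; Detection: fluorescence polarization; Control set: RBBP9 with DMSO as uninhibited control, no-protein wells as full inhibition; Compound dosing: one concentration, 7.94 µM nominal, 0.794% DMSO; Probe or stimulus: FP-Rh activity-based probe, 375 nM before mixing.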
Lipid droplet: hepatic lipid droplet formation modulation; inhibition, % at 6.5 µM; AML12 mouse hepatocytes, oleate lipid droplets, BODIPY imaging; 0.4% of 240,000 active;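 active = lipid droplet intensity inhibited by at least 50%, with more than 500 cells counted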
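Material – AML12 mouse liver cells · Also added – oleate loading, 100 µM · Compound dosing – 6.5 µM single-point dosing · Times – overnight treatment with compound plus oleate · Measured by – fluorescence imaging, 20x objective, two fields per well · Read-out – percent inhibition of filter-corrected integrated lipid droplet intensity per well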
TbHK1 inh: blocks Trypanosoma brucei hexokinase 1 activity | recombinant TbHK1, G6PDH-coupled NADH A340 | inhibition, % at 10 µM | 0.11% of 220,000 active | AID 1430;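 active = inhibition of 50% or more in the single-dose primary screen; inactive = inhibition below 50%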
PfM18AAP inh-1: PfM18AAP enzyme inhibition; recombinant PfM18AAP, H-Glu-NHMec fluorogenic cleavage; inhibition, % at 7.35 µM; 1.2% of 290,000 active;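 active = inhibition above the campaign mean inhibition over all tested compounds plus 3 SD, cut at about 28% in these data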
TNF necrop inh: TNF-alpha cell death inhibition in Jurkat FADD-/- cells; Jurkat FADD-/- TNF necroptosis rescue, ATP luminescence, 24 h; 0 = TNF only, 100 = no-TNF cells; activation (protection from cell death), % at 10 µM; 0.068% of 220,000 active; AID 463075;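 active = activation, meaning protection from cell death, of at least 50% relative to plate controls; inactive = activation below 50%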;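 also: necroptosis triggered by 40 ng/mL TNF-alpha added together with compound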
zVAD death inh: L929 zVAD cell death inhibition. L929 zVAD necroptosis rescue, ATP luminescence, 24 h; with zVAD 60 µM. AID 1377. 0.38% of 220,000 active. viability rescue, % at 10 µM;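 active = activation, scaled between plate controls, above about 75%, limit read from the data; inactive = activation under that limit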
PfM18AAP inh-2: confirmation of Plasmodium falciparum M18 aspartyl aminopeptidase inhibitors; recombinant PfM18AAP, H-Glu-NHMec fluorogenic cleavage; 28% of 2,400 active; inhibition, % at 7.35 µM; shares compounds with PfM18AAP inh-1;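 active = mean inhibition over replicate wells above the hit cutoff set for the earlier primary screen, cut at about 29% in these data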
CTSL1 confirm: Cathepsin L (human) inhibition, confirmation. purified cathepsin L1, Z-Leu-Arg-MCA fluorescence. inhibition, % at 5.96 µM. shares compounds with PfM18AAP inh-1. 2,400 tested, under 10 active;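 active = average inhibition across replicates above the hit cutoff set in the earlier primary screen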
Target sequence (P07711 whole entry, looked up): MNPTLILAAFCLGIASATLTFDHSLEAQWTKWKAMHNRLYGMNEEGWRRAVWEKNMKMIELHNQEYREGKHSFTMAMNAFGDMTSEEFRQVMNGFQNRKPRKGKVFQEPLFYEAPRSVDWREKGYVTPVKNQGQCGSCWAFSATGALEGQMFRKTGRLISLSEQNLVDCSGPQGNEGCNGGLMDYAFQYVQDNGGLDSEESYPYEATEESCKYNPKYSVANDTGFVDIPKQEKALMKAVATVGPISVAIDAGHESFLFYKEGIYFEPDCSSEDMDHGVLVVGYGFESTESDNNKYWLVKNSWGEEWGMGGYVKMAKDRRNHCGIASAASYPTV
Numbers stand for hits; - = inactive; . = no result given. Rows were chosen to be rich in hits. Some 2% of all compounds tested hit in one or more screens of this group.

SMILES | RBBP9 inh | Lipid droplet | TbHK1 inh | PfM18AAP inh-1 | TNF necrop inh | zVAD death inh | PfM18AAP inh-2 | CTSL1 confirm
CCc1ccc(N2C(=O)C(Cl)=C(N3CCOCC3)C2=O)cc1 | - | - | - | - | - | - | . | .
O=C(CNC(=O)c1ccncc1)N/N=C/c1ccccc1[N+](=O)[O-] | - | - | - | - | - | - | . | .
CC1CCN(CC(=O)Nc2ccc(N3CCCCCC3)cc2)CC1 | - | - | - | - | - | - | . | .
O=C(Nc1ccc(N2CCN(C(=O)c3ccccc3F)CC2)cc1)c1ncn[nH]1 | - | - | - | 38.9 | - | - | - | -
COc1ccc(/C(C)=N/Nc2nc3ccccc3nc2C)cc1 | - | - | - | 56 | - | - | - | -
COC(=O)c1cn(C(=O)c2cc(OC)cc(OC)c2)c2ccccc12 | . | - | . | - | . | . | . | .
Nc1nnnn1/N=C\c1ccc(Cl)c([N+](=O)[O-])c1 | - | . | - | - | - | - | . | .
O=S(=O)(Nn1cnnc1)c1ccccc1Cl | - | - | - | 36 | - | - | 43 | -
O=S(=O)(c1ccc(F)cc1)N1CCN(c2ccccn2)CC1 | - | - | - | - | - | - | . | .
O=S(=O)(Nn1cnnc1)c1ccccc1 | - | - | - | 37 | - | - | 61 | -
CC[n+]1c(/C=C(\C)OC)sc2ccccc21 | - | - | - | - | - | - | . | .
COc1ccc(C(=O)CSc2nnc(CNC(=O)c3ccccc3F)n2C)cc1OC | . | - | . | - | . | . | . | .
Cn1c(C(=O)O)cnc1Sc1ncc(C(F)(F)F)cc1Cl | - | - | - | - | - | - | . | .
COc1cc(/C=N/n2c(-c3ccccc3)n[nH]c2=S)cc(OC)c1O | - | - | - | 32 | - | - | - | -
CN1CCN(c2nc3ccccn3c(=O)c2C=C(C#N)C#N)CC1 | . | - | . | - | . | . | . | .
CN(CC(=O)Nc1n[nH]c(=S)s1)S(=O)(=O)c1cccc2cccnc12 | . | - | . | 51 | . | . | - | -
C=CCn1c2ccccc2c2n[nH]c(=S)nc21 | . | - | . | 40 | . | . | - | -
O=C(COc1ncnc2ccccc12)c1ccc2c(c1)OCCO2 | - | . | - | - | - | - | . | .
CCn1c2ccccc2c2n[nH]c(=S)nc21 | . | - | . | - | . | . | . | .
Cc1ccc(NC(=O)CSc2nc3[nH]ncc3c(=O)[nH]2)c(C)c1 | - | - | - | - | - | - | . | .
Cc1c(C)n(Cc2ccccc2)c2ncnc(NN)c12 | . | - | . | 34 | . | . | - | -
O=C(/C=C/c1ccc(S(=O)(=O)N2CCOCC2)cc1)NCCCn1ccnc1 | - | - | - | - | - | - | . | .
NS(=O)(=O)c1ccc(NC(=S)N2CCN(c3ccccc3Cl)CC2)cc1 | - | - | - | - | - | - | . | .
O=C(/C=C1\SC(=O)NC1=O)Nc1ccc(C(=O)O)cc1 | - | - | - | 36.4 | - | - | - | -
N#CC1=C(N)SC(N)=C(C#N)C1Cc1ccccc1 | - | . | - | 42.9 | - | - | - | -
SMILES | RBBP9 inh | Lipid droplet | TbHK1 inh | PfM18AAP inh-1 | TNF necrop inh | zVAD death inh | PfM18AAP inh-2 | CTSL1 confirm
Cc1ccc(CNc2ccc3c(c2)ncn3C(C)(C)C)cc1 | - | - | - | 33.1 | - | - | - | -
COc1ccc2c(c1)c(C(=O)N/N=C/c1ccc(Br)cc1)c(C)n2C | - | - | - | - | - | - | . | .
Cc1ccc(/C=N/Nc2nncn2N)cc1 | . | - | . | 39.9 | . | . | - | -
O=C(CSc1ncn[nH]1)Nc1ncc(C(F)(F)F)cc1Cl | - | - | - | 84 | - | - | 74 | -
Cc1ccc(C(=O)NC(=S)Nn2cnnc2)cc1 | - | - | - | 84 | - | - | 60 | -
CC(=O)N1CCN(c2ccc(N=Cc3c(O)n(Cc4ccccc4)c(=O)[nH]c3=O)cc2)CC1 | - | - | - | 33 | - | - | - | -
Cc1ccc(NC(=O)C2=CCN(S(=O)(=O)c3ccc(F)cc3)CC2)cc1 | - | . | - | - | - | . | . | .
Cc1c(C)n(Cc2ccccc2)c2ncnc(NCCN(C)C)c12 | . | . | . | - | . | . | . | .
COC(=O)c1ccc(C2=NOC(C)(c3sc(-c4ccccc4)nc3C)C2)cc1 (stereo unspecified) | . | - | - | . | - | - | . | .
N#CC1=C(N)SC(N)=C(C#N)C1c1c(Cl)cccc1Cl | - | . | - | 45.5 | - | - | - | -
NC(=O)c1ccc(N2CCN(c3ccccc3O)CC2)c([N+](=O)[O-])c1 | - | - | - | 36 | - | - | - | -
O=C(/C=C/c1ccccc1F)c1cccc([N+](=O)[O-])c1 | - | - | - | 33.9 | - | - | - | -
COc1ccccc1CN(Cc1cc2cc3c(cc2[nH]c1=O)OCCO3)Cc1nnnn1Cc1ccco1 | - | . | - | - | - | - | . | .
CN1CCN(C(=S)C(=O)Nc2ccc(Br)cc2)CC1 | - | - | - | 55 | - | - | - | -
Cc1cc(C)cc(NC(=O)CN2C(=O)NC(C)(c3ccccc3)C2=O)c1 (stereo unspecified) | - | . | - | - | - | - | . | .
CC(=S)/C=C1\Sc2ccccc2N1C | - | . | - | 37 | - | - | - | -
O=C(c1ccc2oc(CCc3ccccc3)nc2c1)N1CC[C@H](O)C1 | . | - | . | - | . | . | . | .
Fc1ccc(-n2c(-c3ccco3)n[nH]c2=S)cc1 | . | - | . | - | . | . | . | .
COCCN1C=C(C(=O)OC)C(c2ccc3c(c2)OCO3)C(C(=O)OC)=C1 | - | . | - | 38 | - | - | - | -
O=C(O)c1cccc(C(=O)O)c1 | . | - | . | - | . | . | . | .
NS(=O)(=O)c1ccc(CCNC(=O)NC2(C(F)(F)F)Oc3ccccc3O2)cc1 | - | - | - | 67 | - | - | - | -
COc1ccc(/C=C/C(=O)Nc2ccc(NC(C)=O)cc2)cc1S(=O)(=O)N1CCOCC1 | - | - | - | - | - | - | . | .
CN(NC(=S)Nc1ccc(OC(F)F)cc1)C(=S)Nc1ccc(OC(F)F)cc1 | - | - | - | - | - | - | . | .
O=C(COc1cc(O)c2c(=O)c3ccccc3oc2c1)OCc1ccccc1 | - | - | - | - | - | - | . | .
Cc1cc(C)c2cc(CN(Cc3ccco3)C(=S)NCC3CCCO3)c(=O)[nH]c2c1 (stereo unspecified) | - | - | - | - | - | - | . | .
C#CC(=O)N(c1cc(OC)ccc1OC)C(C(=O)NC1CCCC1)c1cccs1 (stereo unspecified) | - | . | - | - | - | - | . | .
O=C(CCc1nnc(CCc2c[nH]c3ccccc23)o1)NC1CCC1 | - | - | - | - | - | - | . | .
Cn1c(-c2ccccc2)c(/C=N/NC(=O)c2cccnc2)c2ccccc21 | - | - | - | - | - | - | . | .
Cc1ccc(-n2c(-c3ccco3)n[nH]c2=S)cc1 | - | - | - | 32 | - | - | - | -
NNc1nc(-c2ccccc2Cl)nc2ccccc12 | . | - | . | 45 | . | . | - | -
